Measured values from different studies.
Compare with care: the assays were run in different laboratories.
Effect on: cell growth or viability

For `NC(=O)c1ccc(Oc2ccc(C(=O)C(Cl)Cl)cc2[N+](=O)[O-])cc1`, the inhibition was 97.2% (NCI-H1975; MTT; 2.5 µM).
For `C=CC(=O)Nc1cc(Nc2nccc(-c3cn(C)c4ccccc34)n2)c(OC)cc1N(C)CCN(C)C`, the IC50 was 29500 nM (NCI-H1975; MTT; 72 h).
The EC50 of `C=CC(=O)NC1CCN(c2ncc3ncnc(Nc4ccc(Oc5ccc6c(c5)ncn6C)c(C)c4)c3n2)CC1` is reported as 334 nM (SUM-159-PT).
`Cc1ncc(CN2CCN(Cc3ccccn3)CC2)c2cc(C(=O)c3ccc4c(c3)OCCO4)oc12` gave an IC50 of 38800 nM (NCI-H1975; MTT; 72 h).
With `O=C(NO)c1ccc(CNc2nc3cccc(-c4ccc5c(c4)OCO5)n3n2)cc1` the GI50 was 600 nM (NCI-H322M; SRB).
For `CC1(C)CCC(CN2CCN(c3ccc(C(=O)NS(=O)(=O)c4ccc(NCC5CCOCC5)c([N+](=O)[O-])c4)c(Oc4cnc5[nH]ccc5c4)c3)CC2)=C(c2ccc(Cl)cc2)C1`, the IC50 was 489 nM (Rec1; ATP luminescence; 48 h).
The IC50 of `CN(C)C/C=C/C(=O)Nc1cc2c(Nc3ccc(F)c(Cl)c3)ncnc2cc1O[C@H]1CCOC1` is reported as 30500 nM (NCI-H1975; MTT; 72 h).
For `C=CC(=O)N1CCN(c2nc(=O)n(-c3c(C)ccnc3C(C)C)c3nc(-c4c(O)cccc4F)c(F)cc23)[C@@H](C)C1`, the IC50 was 132 nM (SW1463; ATP luminescence).
For `O=C1CC[C@@H](COc2ccc(C(=O)C(Cl)Cl)cc2[N+](=O)[O-])N1`, the inhibition was 96.7% (NCI-H1975; MTT; 2.5 µM).
With `C=C(F)C(=O)N1CCN(c2nc(OC[C@@H]3CCCN3C)nc3c2CCN(c2cccc4cccc(Cl)c24)C3)C[C@@H]1CC#N` the IC50 was 367 nM (SW1463; ATP luminescence).
`CC(C)Oc1ccc(S(=O)(=O)c2ccc(Oc3cc(OCC(N)=O)c(C(=O)C(Cl)Cl)cc3[N+](=O)[O-])cc2)cc1` has an IC50 of 1220 nM (HEK293; MTT; 72 h).
The IC50 of `C=CC(=O)N1CCC([C@@H]2CCNc3c(C(N)=O)c(-c4ccc(Oc5ccccc5)cc4)nn32)CC1` is reported as 0.7 nM (TMD8; 6 days).
`O=C(c1ccc(Oc2ccc(OCc3ccccc3)cc2)c([N+](=O)[O-])c1)C(Cl)Cl` gave an inhibition of 95.2% (NCI-H1975; MTT; 2.5 µM).
`C=CC(=O)Nc1cc(Nc2nccc(-c3cn(C)c4ccccc34)n2)c(OC)cc1N(C)CCN(C)C` has an inhibition of 69.6% (NCI-H1975; MTT; 0.5 µM, 72 h).
`Cc1ccc2c(-c3cc4c(CNCc5cccnc5)cnc(C)c4o3)cc(=O)oc2c1C` has an IC50 of 43900 nM (NCI-H1975; MTT; 72 h).
The inhibition of `NC(=O)COc1ccc(C(=O)C(Cl)Cl)cc1[N+](=O)[O-]` is reported as 26.3% (NCI-H1975; MTT; 2.5 µM).
